In ChEMBL document CHEMBL3351651 (Bioorg Med Chem, 2014):

Columns and labels:
Mus musculus [1] = experiment: Hypolipidiemic activity in tyloxapol-induced ICR mouse hyperlipidemic model assessed as reduction in serum LDL-cholesterol level at 50 mg/kg, ip after 24 hrs; format: functional; parameters: scale not given: the % may be the effect or the level left; settings: route intraperitoneal
Mus musculus [2] = experiment: Hypolipidiemic activity in tyloxapol-induced ICR mouse hyperlipidemic model assessed as increase in serum HDL-cholesterol level at 100 mg/kg, ip after 24 hrs; format: functional; settings: route intraperitoneal
Mus musculus [3] = experiment: Hypolipidiemic activity in tyloxapol-induced ICR mouse hyperlipidemic model assessed as reduction in serum LDL-cholesterol level at 25 mg/kg, ip after 24 hrs; format: functional; parameters: scale not given: the % may be the effect or the level left; settings: route intraperitoneal
Mus musculus [4] = experiment: Hypolipidiemic activity in tyloxapol-induced ICR mouse hyperlipidemic model assessed as increase in serum HDL-cholesterol level at 50 mg/kg, ip after 24 hrs; format: functional; settings: route intraperitoneal
Mus musculus [5] = experiment: Hypolipidiemic activity in tyloxapol-induced ICR mouse hyperlipidemic model assessed as reduction in serum triglyceride level at 25 mg/kg, ip after 24 hrs; format: functional; parameters: scale not given: the % may be the effect or the level left; settings: route intraperitoneal
Mus musculus [6] = experiment: Hypolipidiemic activity in tyloxapol-induced ICR mouse hyperlipidemic model assessed as increase in serum HDL-cholesterol level at 25 mg/kg, ip after 24 hrs; format: functional; settings: route intraperitoneal
Mus musculus [7] = experiment: Hypolipidiemic activity in tyloxapol-induced ICR mouse hyperlipidemic model assessed as reduction in serum cholesterol level at 25 mg/kg, ip after 24 hrs; format: functional; parameters: scale not given: the % may be the effect or the level left; settings: route intraperitoneal
Mus musculus [8] = experiment: Hypolipidiemic activity in tyloxapol-induced ICR mouse hyperlipidemic model assessed as reduction in serum LDL-cholesterol level at 100 mg/kg, ip after 24 hrs; format: functional; parameters: scale not given: the % may be the effect or the level left; settings: route intraperitoneal
Mus musculus [9] = experiment: Hypolipidiemic activity in tyloxapol-induced ICR mouse hyperlipidemic model assessed as reduction in serum cholesterol level at 100 mg/kg, ip after 24 hrs; format: functional; parameters: scale not given: the % may be the effect or the level left; settings: route intraperitoneal
Mus musculus [10] = experiment: Hypolipidiemic activity in tyloxapol-induced ICR mouse hyperlipidemic model assessed as reduction in serum triglyceride level at 100 mg/kg, ip after 24 hrs; format: functional; parameters: scale not given: the % may be the effect or the level left; settings: route intraperitoneal
Mus musculus [11] = experiment: Hypolipidiemic activity in tyloxapol-induced ICR mouse hyperlipidemic model assessed as reduction in serum cholesterol level at 50 mg/kg, ip after 24 hrs; format: functional; parameters: scale not given: the % may be the effect or the level left; settings: route intraperitoneal
Mus musculus [12] = experiment: Hypolipidiemic activity in tyloxapol-induced ICR mouse hyperlipidemic model assessed as reduction in serum triglyceride level at 50 mg/kg, ip after 24 hrs; format: functional; parameters: scale not given: the % may be the effect or the level left; settings: route intraperitoneal
Mus musculus [13] = experiment: Hypolipidiemic activity in tyloxapol-induced ICR mouse hyperlipidemic model assessed as reduction in serum cholesterol level at 17 mg/kg, ip after 24 hrs; format: functional; parameters: scale not given: the % may be the effect or the level left; settings: route intraperitoneal
How it was run: (§1)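 Male ICR mice (25–30 g) were kept at 24 °C with a 12 h light/dark cycle on standard pellet diet with free water. Hyperlipidemia was induced with tyloxapol (400 per table) and test agents were given ip. After 24 h, retro-orbital blood was centrifuged and serum TC, HDL-C and TG were measured. LDL-C was calculated by the Friedewald equation. Assays were run in duplicate; values are means of 6 mice.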

Mus musculus [14] = experiment: Hypolipidiemic activity in tyloxapol-induced ICR mouse hyperlipidemic model assessed as reduction in serum LDL-cholesterol level at 17 mg/kg, ip after 24 hrs; format: functional; parameters: scale not given: the % may be the effect or the level left; settings: route intraperitoneal; how it was run: as §1
Mus musculus [15] = experiment: Hypolipidemic activity in tyloxapol-induced ICR mouse hyperlipidemic model assessed as reduction in serum triglyceride level at 17 mg/kg, ip after 24 hrs; format: functional; parameters: scale not given: the % may be the effect or the level left; settings: route intraperitoneal; how it was run: as §1
Mus musculus [16] = experiment: Hypolipidiemic activity in tyloxapol-induced ICR mouse hyperlipidemic model assessed as increase in serum HDL-cholesterol level at 17 mg/kg, ip after 24 hrs; format: functional; settings: route intraperitoneal; how it was run: as §1
[17] = Metabolic stability in presence of pepsin (unknown origin) assessed as retention time by HPLC analysis; format: ADME; settings: human, isolated protein
[18] = Metabolic stability in presence of alpha-chymotrypsin (unknown origin) assessed as retention time by HPLC analysis; format: ADME; settings: human

Row | SMILES | Retention_time [17] [min] | Retention_time [18] [min] | Retention time [18] [min] | Activity (Mus musculus [1]) [%] | Activity (Mus musculus [2]) [%] | Activity (Mus musculus [3]) [%] | Activity (Mus musculus [4]) [%] | Activity (Mus musculus [5]) [%] | Activity (Mus musculus [6]) [%] | Activity (Mus musculus [7]) [%] | Activity (Mus musculus [8]) [%] | Activity (Mus musculus [9]) [%] | Activity (Mus musculus [10]) [%] | Activity (Mus musculus [11]) [%] | Activity (Mus musculus [12]) [%] | Activity (Mus musculus [13]) [%] | Activity (Mus musculus [14]) [%] | Activity (Mus musculus [15]) [%] | Activity (Mus musculus [16]) [%]
1 | CCC(=O)c1cc(OC)c(OC)cc1O | – | – | – | -87.68 | 40.68 | -86.72 | 16.95 | -80.09 | 6.78 | -81.69 | -88.35 | -81.43 | -80.92 | -81.95 | -81.01 | – | – | – | –
2 | CCC(C)(C)C(=O)O[C@H]1C[C@@H](C)C=C2C=C[C@H](C)[C@H](CC[C@@H]3C[C@@H](O)CC(=O)O3)[C@H]21 [SIMVASTATIN] | – | – | – | – | – | – | – | – | – | – | – | – | – | – | – | -63.46 | -84.31 | -57 | 292.2
3 | CCCCc1cc(OC)c(OCC(=O)OC)cc1O | 13.81 | 13.8 | – | -62.75 | 89.83 | -77.77 | -3.39 | -20.46 | 11.86 | -70.62 | -89.51 | -79.95 | -82.75 | -59.46 | -49.82 | – | – | – | –
4 | COC(=O)COc1cc(O)c(C(C)=O)cc1OC | 8.67 | 8.68 | – | -76.9 | 13.56 | -81.62 | 1.69 | -28.62 | 8.47 | -74.72 | -85.76 | -75.33 | -51.38 | -72.71 | -74.77 | – | – | – | –
5 | CCCC(=O)c1cc(OC)c(OCC(=O)OC)cc1O | 13.16 | 13.18 | – | -54.28 | 35.59 | -84.7 | 20.34 | -73.12 | 30.51 | -78.38 | -79.4 | -73.23 | -73.58 | -49.26 | -27.8 | – | – | – | –
6 | CCCc1cc(OC)c(OCC(=O)OC)cc1O | – | – | – | -87.97 | 50.85 | -89.32 | 57.63 | -84.13 | 91.53 | -79.77 | -81.23 | -74.02 | -71.38 | -80.21 | -81.93 | – | – | – | –
7 | CCC(=O)c1cc(OC)c(OCC(=O)OC)cc1O | – | – | – | -76.03 | 45.76 | -72.18 | 66.1 | -59.82 | -3.39 | -68.18 | -81.33 | -74.46 | -75.41 | -66.87 | -31.93 | – | – | – | –
8 | CCCc1cc(OC)c(OC)cc1O | – | – | – | -71.61 | 15.25 | -78.15 | 25.42 | -82.75 | 49.15 | -71.84 | -73.63 | -69.22 | -77.98 | -66.7 | -73.85 | – | – | – | –

Now from value to molecule, other results behind:

Row | Retention_time [17] [min] | Retention_time [18] [min] | Retention time [18] [min] | SMILES | Activity (Mus musculus [1]) [%] | Activity (Mus musculus [2]) [%] | Activity (Mus musculus [3]) [%] | Activity (Mus musculus [4]) [%] | Activity (Mus musculus [5]) [%] | Activity (Mus musculus [6]) [%] | Activity (Mus musculus [7]) [%] | Activity (Mus musculus [8]) [%] | Activity (Mus musculus [9]) [%] | Activity (Mus musculus [10]) [%] | Activity (Mus musculus [11]) [%] | Activity (Mus musculus [12]) [%] | Activity (Mus musculus [13]) [%] | Activity (Mus musculus [14]) [%] | Activity (Mus musculus [15]) [%] | Activity (Mus musculus [16]) [%]
9 | 6.95 | – | 6.94 | CCc1cc(OC)c(OC)cc1O | -78.34 | 71.19 | -72.47 | 25.42 | -76.79 | 33.9 | -67.13 | -83.93 | -75.85 | -81.65 | -73.41 | -86.97 | – | – | – | –
10 | 13.84 | 13.83 | – | CCCC(=O)c1cc(OC)c(OC)cc1O | -87.97 | 8.47 | -80.65 | 30.51 | -69.54 | 33.9 | -74.28 | -88.74 | -83.26 | -79.36 | -81.4 | -77.25 | – | – | – | –
11 | 8.57 | 8.58 | – | COc1cc(O)c(C(C)=O)cc1OC | -87.01 | 55.93 | -76.23 | 44.07 | -59.63 | -4.75 | -71.84 | -87.68 | -80.12 | -82.11 | -80.09 | -80.92 | – | – | – | –
12 | 7.78 | 7.78 | – | CCc1cc(OC)c(OCC(=O)OC)cc1O | -75.26 | -3.39 | -86.14 | 28.81 | -72.94 | 40.68 | -79.08 | -82.58 | -78.2 | -75.87 | -69.22 | -59.63 | – | – | – | –
13 | 12.45 | 12.44 | – | CCCCc1cc(OC)c(OC)cc1O | -70.93 | 23.73 | -74.78 | 11.86 | -82.57 | 23.73 | -70.1 | -74.69 | -70.1 | -83.94 | -67.04 | -79.17 | – | – | – | –
